The list is not random: actives were taken first. Their share in the collection is about 1.5%.
EBI2 antag: blocks human EBI2 receptor beta-arrestin signaling; EBI2 beta-arrestin recruitment, luminescence, 7a,25-OHC stimulated; AID 651636; inhibition, % at 5 µM; 0.81% of 360,000 active; P32249; in the data active = inhibition above about 38%;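 also: enzyme fragment complementation signal reports receptor beta-arrestin coupling in cells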
APJ agonist: agonists of human APJ apelin receptor. P35414. CHO-K1 APJ PathHunter beta-arrestin, luminescence; 0% DMSO wells, 100% apelin. activation, % at 20 µM. 0.11% of 330,000 active;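 active = activation more than six SD over the plate average, tested at 20 µM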
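system = engineered CHO-K1 APJ arrestin reporter cells | input = 1000 cells per well | timing = overnight seeding, 90 min compound at 25 °C, 1 h detection | measured by = enzyme-fragment complementation luminescence | read-out = beta-arrestin recruitment to APJ as agonist activity, luminescent signal | control set = negative DMSO alone, positive Apelin-13 at 10 nM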
CCR6 antagonist: CCR6 (human) receptor antagonism. P51684. CHO-K1 CCR6 PathHunter beta-arrestin, luminescence, CCL20-stimulated. inhibition, % at 20 µM. 0.49% of 340,000 active;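 active = compounds whose inhibition of the agonist-driven luminescence signal at 20 µM reaches about 50%, limit read from the data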;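 also: cells stimulated with CCL20 at 14 nM final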
CXCR6 inh: inhibitors of human CXCR6 receptor. inhibition, % at 20 µM. CHO-K1 PathHunter CXCR6 beta-arrestin, luminescence. 0.36% of 360,000 active; in the data active = inhibition above about 34%, passing the limit was not always enough;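 also: antagonist mode with CXCL16 agonist at 10 nM final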
Target sequence (O00574 whole entry, looked up): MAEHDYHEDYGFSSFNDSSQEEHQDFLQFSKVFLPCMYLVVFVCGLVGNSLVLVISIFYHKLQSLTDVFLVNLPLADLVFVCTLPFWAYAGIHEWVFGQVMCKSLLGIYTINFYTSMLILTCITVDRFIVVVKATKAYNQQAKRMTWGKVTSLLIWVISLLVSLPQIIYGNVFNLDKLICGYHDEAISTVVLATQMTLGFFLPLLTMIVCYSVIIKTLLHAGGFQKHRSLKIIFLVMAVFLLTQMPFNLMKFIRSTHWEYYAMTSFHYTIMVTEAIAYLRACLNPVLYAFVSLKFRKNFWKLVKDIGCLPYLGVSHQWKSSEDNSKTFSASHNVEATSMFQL
APJ antagonist: antagonists of human APJ apelin receptor; CHO-K1 APJ beta-arrestin complementation, luminescence; 0.32% of 330,000 active; inhibition, % at 20 µM; P35414;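 active = inhibition above about 40% at 20 µM, limit read from the data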;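 also: cells challenged with 10 nM apelin-13 agonist together with compound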
EBI2 conf: EBI2 (human) antagonism, single concentration confirmation. shares compounds with EBI2 antag. EBI2 beta-arrestin luminescence, 7a,25-OHC antagonism. inhibition, % at 5 µM. 29% of 2,400 active. AID 651997;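 active = inhibition of at least 50%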
EBI2 ag: EBI2 agonism counter-screen; EBI2-expressing cells, agonist mode, luminescence, 60 min; 0% vehicle, 100% 7α,25-dihydroxycholesterol control; 2,400 tested, under 10 active; AID 652000; shares compounds with EBI2 antag; activation, % at 5 µM;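 active = activation of at least 50%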
bGal counter: inhibits E. coli beta-galactosidase, counter-screen for EBI2 antagonists; shares compounds with EBI2 antag; purified beta-galactosidase, luminescent Galacton Star, 15 min; inhibition, % at 5 µM; 1% of 2,400 active;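 active = replicate-average signal at least 3 plate SD below neutral wells, shown as high inhibition, flagging enzyme-inhibiting false positives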;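 also: higher means stronger loss of beta-gal luminescence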
Numbers stand for hits; - = inactive; . = no result shown.

SMILES	EBI2 antag	APJ agonist	CCR6 antagonist	CXCR6 inh	APJ antagonist	EBI2 conf	EBI2 ag	bGal counter
COc1ccc([C@H]2CC(=O)C=C(c3ccc4ncccc4c3)C2)cc1OC	47	-	-	-	-	-	-	-
COc1cccc(CNc2nc(NCC3CC3)nc3ccsc23)c1OC	-	.	.	-	.	.	.	.
CCc1ccc(OCc2nnc(SCc3ccc(C(=O)O)cc3)o2)cc1	-	-	-	-	-	.	.	.
COc1cc(C(=O)NCCOc2ccc(Cl)cc2)ccc1OCc1c(C)noc1C	72	-	-	-	-	56	-	-
CC(C)=CCN1CCN(Cc2nc(C(C)C)cs2)CC1CCO (stereo not drawn)	-	-	-	-	-	.	.	.
CN1CCCN(C(=O)CSc2ccccc2)CC1	-	-	-	-	-	.	.	.
Cc1cc(NC(=O)c2cc3ccccc3o2)ccc1NC(=O)c1ccccc1	-	-	-	-	-	.	.	.
CC(=O)Nc1ccc(NC(=O)CN(C)S(=O)(=O)c2ccc3ccccc3c2)cc1	-	-	-	-	-	.	.	.
O=C(Cn1ncc2c(=O)oc3ccccc3c21)N(Cc1ccco1)C1CCCCC1	56	-	-	-	-	-	-	-
CC(NC(=O)C1CCN(C(=O)Nc2ccccc2)CC1)c1ccc(Cl)cc1 (stereo not drawn)	46	-	-	-	-	-	-	-
O=C(CCN1C(=O)c2cccc3cccc(c23)C1=O)N1CCN(c2ccccc2F)CC1	-	-	-	-	-	.	.	.
Cc1ccc2oc(=O)c3cnn(CC(=O)N4CCc5ccccc5C4)c3c2c1	47	-	-	-	-	-	-	-
Cc1cc(NC(=O)c2cncc(Br)c2)n(-c2ccccn2)n1	-	.	-	-	.	.	.	.
COc1ccc(N2CCN(C(=O)c3cc(=O)c4cc(C)ccc4o3)CC2)cc1	92	-	-	-	-	82	-	-
O=C(N/N=C/c1ccc(-c2cccc(C(F)(F)F)c2)o1)c1ccccc1O	-	-	-	-	-	.	.	.
Cc1ccc(C2=NNC(=O)C(c3ccc(Cl)cc3)C2)cc1 (stereo not drawn)	53	-	-	-	-	-	-	-
CSCc1cc(C(=O)NC2CC2)c(N)s1	-	.	.	.	.	.	.	.
COC(=O)N/N=C/c1ccc(-c2cccc(Cl)c2)o1	-	-	-	-	-	.	.	.
COc1ccc(-c2nc3cc(C)c(Br)c(C)n3c2Cc2ccccc2C(F)(F)F)cc1OC	41	.	.	-	.	-	-	-
COc1ccc(/C=C/C(=O)NC(=S)Nc2cc3oc4ccccc4c3cc2OC)cc1	65	-	-	-	-	-	-	-
COc1ccc(OCC(=O)N/N=C(\C)c2ccc(-n3ccnc3)cc2)cc1	-	-	-	-	-	.	.	.
O=C(c1ccc(Cl)cc1)c1oc2ccccc2c1CS(=O)c1ccc(Cl)cc1 (stereo not drawn)	52	-	-	-	-	51	-	-
CC(C)OC(=O)CSc1nnc(-c2ccc(O)cc2)n1Cc1ccccc1	-	-	-	-	-	.	.	.
COc1ccc2nc(Cl)cc(Cl)c2c1	-	-	-	-	-	.	.	.
Cc1ccc(Oc2nc3ccccn3c(=O)c2/C=C(\C#N)C(=O)Nc2c(C)n(C)n(-c3ccccc3)c2=O)cc1	57	-	-	-	-	62	-	-
SMILES	EBI2 antag	APJ agonist	CCR6 antagonist	CXCR6 inh	APJ antagonist	EBI2 conf	EBI2 ag	bGal counter
CCOc1ccccc1N1CCN(C(=O)c2cc3c(C)cc(C)cc3[nH]2)CC1	52	-	-	-	-	-	-	-
COc1ccc(C2=NN(C(=O)CSc3nc(=O)n4cc(C)ccc4n3)C(c3ccc(C)cc3)C2)cc1 (stereo not drawn)	63	-	-	-	-	-	-	-
Cc1ccc(C(=O)N2CCC(C(=O)c3ccc(Cl)cc3)CC2)cc1	61	-	-	-	-	-	-	-
CN(CC(=O)NCCc1ccc(Cl)cc1)S(=O)(=O)c1ccc2c(c1)c(=O)n(C)c(=O)n2C	-	-	-	-	-	.	.	.
COc1ccc([C@H]2CC(=O)C=C(c3ccc(OC)c(F)c3)C2)cc1	51	-	-	-	-	-	-	-
CN(C)CCCN(C(=O)c1ccc(S(=O)(=O)N2CCc3ccccc32)cc1)c1nc2ccc(F)cc2s1	-	-	-	-	-	.	.	.
O=S(=O)(c1ccc(NC(=S)N/N=C/c2ccc(O)c(O)c2)cc1)N1CCOCC1	-	-	-	-	-	.	.	.
O=C(CCS(=O)(=O)c1ccc(Br)cc1)Nc1ccc(Br)cc1F	-	-	-	-	-	.	.	.
COc1ccc(OC)c(NC(=O)CN(c2ccc(C)cc2)S(=O)(=O)c2c(C)noc2C)c1	48	-	-	-	-	-	-	-
C=CCn1c(N)c(C(=O)OC(C)CC)c2nc3ccccc3nc21 (stereo not drawn)	-	.	-	-	.	.	.	.
COC(=O)c1cc(=O)n(Cc2ccc(OC)cc2)c(=NCc2ccc(OC)cc2)s1	-	-	-	-	-	.	.	.
O=C(NNc1ccc(C2CCCCC2)cc1)C(O)(c1ccccc1)c1cccs1 (stereo not drawn)	41	-	-	-	-	-	-	-
O=C(c1cc2ccccc2o1)N1CCN(S(=O)(=O)/C=C/c2ccccc2)CC1	92	-	-	-	-	86	-	-
COc1ccc(-n2c(SCC(=O)NNC(=O)c3ccc(C)cc3)nnc2-c2ccncc2)cc1	55	-	-	-	-	-	-	-
COc1ccc(C(C)=O)cc1COC(=O)C1CCN(C(=O)c2ccc(Cl)cc2)CC1	77	-	-	-	-	-	-	-
CC(=O)c1ccc(NC(=O)/C=C/c2ccc(C)cc2)cc1	54	-	-	-	-	-	-	-
CCn1c(SCC(=O)NNC(=O)c2ccc(OC)cc2)nnc1-c1cccnc1	59	-	-	-	-	-	-	-
O=C(COc1ccc(F)cc1)c1ccc2c(c1)CCCC2	47	-	-	-	-	-	-	-
COc1ccc(C(O)(C(=O)NNc2ccc(C)cc2)c2cccs2)cc1 (stereo not drawn)	-	-	-	-	-	.	.	.
COc1ccc(OC)c(NC(=O)CN(c2ccc(C(C)C)cc2)S(=O)(=O)c2c(C)noc2C)c1	-	-	-	-	-	.	.	.
COc1ccc(C)cc1NC(=O)COC(=O)C1CCN(C(=O)c2ccc(Cl)cc2)CC1	-	-	-	-	-	.	.	.
N#Cc1ccc(C23CC4(C2)[C@H](CN(Cc2cccnc2)[C@@H]4c2ccccc2)C3c2ccccc2)cc1 (stereo partly drawn)	72	-	-	-	-	-	-	-
c1ccc2c(C(c3nnnn3-c3ccc4c(c3)OCCO4)N3CCCC3)ccnc2c1 (stereo not drawn)	-	.	.	-	.	.	.	.

Screening data as filed in PubChem.
